Measurements from ChEMBL document CHEMBL1124161, “4-Hydroxy-3-quinolinecarboxamides with antiarthritic and analgesic activities” (J Med Chem, 1988).
pIC50: −log10 of the molar value. Active and inactive are the calls of the source. The rule behind the calls is not given here.

Columns and labels:
Rattus norvegicus [1] = species on record: Rattus norvegicus; test: Antiarthritis activity against adjuvant-induced arthritis in rats; assay type: functional
Summary of the method: (§1)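 Groups of five male Lewis rats, 40–50 days old, given intraplantar injection in right hind paw of 0.6 mg Mycobacterium butyricum in 0.1 mL Bayol 55. Drug given in food from adjuvant day to day 17. Injected and noninjected hind paw volumes measured day 17 against normal controls. ED50 by least-squares curve fitting or Litchfield–Wilcoxon probit.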

Rattus norvegicus [2] = test: Anti-arthritis activity against adjuvant-induced arthritis in rats after peroral administration; assay type: functional; details: Rattus norvegicus, po; read-out: ED50; summary of the method: as §1
Rattus norvegicus [3] = test: Ulcerogenic effect after oral administration (gastric ulcer); assay type: functional
Summary of the method: (§2)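 Groups of eight female rats (120–150 g), fasted 24 h, dosed orally; killed 7 h later and stomachs scored. Ulceration index = (mean ulcer degree × rats with ulcers / number of rats) × 100, ulcers being scores above 0.5. ED100 (index 100, max 300) read graphically.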

Rattus norvegicus [4] = test: Ulcerogenic effect after oral administration (intestinal ulcer); assay type: functional
Summary of the method: (§3)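 Nonfasted male rats (150–180 g) killed 24 h after oral dosing, and intestinal ulcers scored. Ulceration index = (mean degree × rats with ulcers / rats) × 100. ED100 (index 100) determined graphically.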

Mus musculus [5] = test: Analgesic activity against acetic acid induced writhing test in mouse after peroral administration; assay type: functional
Rattus norvegicus [6] = test: Antiinflammatory activity against carrageenan-induced foot edema in rat; assay type: functional
Summary of the method: (§4)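 Groups of eight male Sprague-Dawley rats (150–180 g) dosed orally at the time of subplantar injection of 0.5 mg carrageenin. Paw volume difference measured before and 5 h after injection. Expressed as ED40, estimated graphically or by Litchfield–Wilcoxon probit analysis.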

[7] = target: T1, Polyunsaturated fatty acid 5-lipoxygenase (Rattus norvegicus, UniProt P12527); test: Inhibition of 5-lipoxygenase from rat peritoneal neutrophils in vitro
T1 sequence (P12527 whole entry): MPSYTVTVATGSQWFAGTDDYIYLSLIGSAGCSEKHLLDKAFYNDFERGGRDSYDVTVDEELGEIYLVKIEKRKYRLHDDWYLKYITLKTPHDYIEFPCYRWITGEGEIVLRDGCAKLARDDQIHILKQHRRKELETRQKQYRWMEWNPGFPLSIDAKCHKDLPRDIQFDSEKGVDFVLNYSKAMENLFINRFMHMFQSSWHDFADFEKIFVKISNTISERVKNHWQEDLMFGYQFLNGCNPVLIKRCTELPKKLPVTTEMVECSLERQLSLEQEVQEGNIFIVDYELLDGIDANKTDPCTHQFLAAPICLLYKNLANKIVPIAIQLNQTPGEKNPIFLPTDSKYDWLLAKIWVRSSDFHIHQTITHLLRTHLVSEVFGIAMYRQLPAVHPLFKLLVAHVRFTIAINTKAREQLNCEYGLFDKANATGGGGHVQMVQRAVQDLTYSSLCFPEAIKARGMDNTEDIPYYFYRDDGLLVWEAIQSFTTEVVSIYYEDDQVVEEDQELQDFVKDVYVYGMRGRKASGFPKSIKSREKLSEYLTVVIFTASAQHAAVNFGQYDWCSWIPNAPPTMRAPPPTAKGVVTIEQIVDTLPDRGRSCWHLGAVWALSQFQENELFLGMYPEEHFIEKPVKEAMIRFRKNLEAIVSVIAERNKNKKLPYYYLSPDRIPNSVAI

Cyclooxygenase = target: T2, Cyclooxygenase (Bos taurus, UniProt O62664+O62698); test: Inhibition of bovine Prostaglandin G/H synthase in seminal vesicle microsomes in vitro
T2 sequence (O62664 whole entry): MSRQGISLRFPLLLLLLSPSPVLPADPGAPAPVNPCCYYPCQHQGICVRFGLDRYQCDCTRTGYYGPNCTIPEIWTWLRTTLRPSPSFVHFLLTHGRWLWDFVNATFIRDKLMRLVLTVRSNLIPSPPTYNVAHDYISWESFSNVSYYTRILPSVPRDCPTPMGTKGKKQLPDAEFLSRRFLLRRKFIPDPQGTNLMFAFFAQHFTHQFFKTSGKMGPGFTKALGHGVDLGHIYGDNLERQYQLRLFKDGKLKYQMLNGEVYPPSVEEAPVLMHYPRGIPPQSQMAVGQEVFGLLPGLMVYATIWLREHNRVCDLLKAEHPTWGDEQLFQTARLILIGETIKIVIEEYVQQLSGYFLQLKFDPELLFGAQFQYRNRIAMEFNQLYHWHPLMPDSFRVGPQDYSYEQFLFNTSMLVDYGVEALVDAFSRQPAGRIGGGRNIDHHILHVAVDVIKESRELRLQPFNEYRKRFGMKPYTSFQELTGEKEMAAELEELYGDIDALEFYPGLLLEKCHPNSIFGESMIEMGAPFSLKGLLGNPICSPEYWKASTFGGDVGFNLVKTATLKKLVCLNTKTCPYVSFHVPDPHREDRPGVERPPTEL
T2 sequence (O62698 whole entry): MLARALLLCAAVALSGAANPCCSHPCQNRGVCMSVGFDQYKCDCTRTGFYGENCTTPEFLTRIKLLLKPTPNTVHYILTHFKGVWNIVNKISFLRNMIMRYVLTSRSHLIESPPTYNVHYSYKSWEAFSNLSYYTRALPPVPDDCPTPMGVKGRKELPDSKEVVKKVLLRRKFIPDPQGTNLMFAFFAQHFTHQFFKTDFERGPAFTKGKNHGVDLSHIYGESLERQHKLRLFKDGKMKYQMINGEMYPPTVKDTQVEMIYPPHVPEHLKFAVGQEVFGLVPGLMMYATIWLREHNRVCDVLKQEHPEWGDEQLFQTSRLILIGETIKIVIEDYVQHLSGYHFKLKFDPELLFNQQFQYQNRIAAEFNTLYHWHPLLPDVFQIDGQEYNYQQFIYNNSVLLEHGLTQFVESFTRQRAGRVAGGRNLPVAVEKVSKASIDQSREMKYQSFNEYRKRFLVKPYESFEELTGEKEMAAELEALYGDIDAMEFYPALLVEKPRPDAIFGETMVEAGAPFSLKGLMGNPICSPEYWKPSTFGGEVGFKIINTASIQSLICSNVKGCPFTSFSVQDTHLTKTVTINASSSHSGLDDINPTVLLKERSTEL

Mus musculus [8] = test: Analgesic activity against acetic acid induced writhing test in mouse after peroral administration, treatment 6 hr before testing; assay type: functional; details: po
Summary of the method: (§5)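 Groups of 10 female mice (20–22 g), fasted 7 h, dosed orally 6 h before ip injection of 0.2 mL 1% aqueous acetic acid. Stretching and writhing movements counted from minute 5 to 20 after irritant. ED50 evaluated graphically or by computerized least-squares curve fitting.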

Rattus norvegicus [9] = test: Antiinflammatory activity against carrageenan-induced foot edema in rat after peroral administration of 25 mg/kg; IA means Inactive; assay type: functional, organism-based; parameters: dose 25 mg/kg
Mus musculus [10] = test: Analgesic activity against acetic acid induced writhing test in mouse after peroral administration (treatment was 6 hr before testing); assay type: functional; details: po; summary of the method: as §5
Rattus norvegicus [11] = test: Antiinflammatory activity against carrageenan-induced foot edema in rat after peroral administration; assay type: functional; details: po; summary of the method: as §4
Rattus norvegicus [12] = test: Antiarthritis activity against adjuvant-induced arthritis in rats after peroral administration; range is (1.9-5.3); assay type: functional; details: po; summary of the method: as §1
Rattus norvegicus [13] = test: Ulcerogenic effect against gastric ulcer in rats after oral administration; assay type: functional, Stomach; summary of the method: as §2
Rattus norvegicus [14] = test: Ulcerogenic effect against intestinal ulcer in rats after oral administration; assay type: functional; summary of the method: as §3
Rattus norvegicus [15] = test: Antiinflammatory activity against carrageenan-induced foot edema in rat after peroral administration calculated from 4 doses; assay type: functional; details: po; summary of the method: as §4
Rattus norvegicus [16] = test: Ulcerogenic effect against intestinal ulcer in rats after oral administration of 500 mg/kg; IA=Inactive; assay type: functional, organism-based; parameters: dose 500 mg/kg
Summary of the method: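 Nonfasted male rats (150–180 g) killed 24 h after oral dosing; intestinal ulcers scored and ulceration index computed from mean ulcer degree times fraction of rats with ulcers ×100; ED100 (index 100) determined graphically.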

Mus musculus [17] = test: Analgesic activity against acetic acid induced writhing test in mouse after peroral administration; range is (3.2-7.9); assay type: functional; details: po
Rattus norvegicus [18] = test: (§6) Ulcerogenic effect against gastric ulcer in rat after oral administration; assay type: functional, Stomach; summary of the method: as §2
Rattus norvegicus [19] = test: Antiinflammatory activity against carrageenan-induced foot edema in rat after peroral administration calculated from at least four doses
Rattus norvegicus [20] = test: as §6; assay type: functional; details: Stomach; summary of the method: as §2
Rattus norvegicus [21] = test: Antiinflammatory activity against carrageenan-induced foot edema in rat after oral administration of 25 mg/kg; IA=Inactive; assay type: functional, organism-based; parameters: dose 25 mg/kg
Mus musculus [22] = test: Analgesic activity against acetic acid induced writhing test in mouse administered peroral dose of 25 mg/kg; IA=Inactive; assay type: functional, organism-based; parameters: dose 25 mg/kg
Summary of the method: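 Female mice (20–22 g), groups of 10, fasted 7 h; drug given orally 30 min before intraperitoneal injection of 0.2 mL 1% aqueous acetic acid. Stretching/writhing movements counted from minute 5 to 20 after irritant.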

[23] = Mus musculus, po, read-out: ED50

CCC(=O)N[C@@H](CC)c1nc2c(C(F)(F)F)cccc2c(O)c1C(=O)Nc1nccs1
ED50 (Rattus norvegicus [1]): 3.5 mg/kg
ED50 (Rattus norvegicus [2]): 3 mg/kg
ED100 (Rattus norvegicus [3]): >300 mg/kg
ED100 (Rattus norvegicus [4]): >100 mg/kg
ED50 (Mus musculus [5]; [23]): 20 mg/kg
ED40 (Rattus norvegicus [6]): > 100 mg/kg
pIC50 [7]: 5.70
IC50 (Cyclooxygenase): 0.4 µM
ED50 (Mus musculus [8]): 4 mg/kg

COCc1nc2c(C(F)(F)F)cccc2c(O)c1C(=O)Nc1nccs1
ED50 (Rattus norvegicus [9]): inactive
ED50 (Mus musculus [5]; [23]): 25 mg/kg

CC[C@H](N)c1nc2c(C(F)(F)F)cccc2c(O)c1C(=O)Nc1nccs1
ED50 (Rattus norvegicus [2]): 5 mg/kg
ED50 (Mus musculus [10]): 30 mg/kg
ED40 (Rattus norvegicus [11]): 10 mg/kg
ED50 (Mus musculus [5]; [23]): 35 mg/kg
pIC50 [7]: 4.74
IC50 (Cyclooxygenase): 1.4 µM
ED50 (Rattus norvegicus [12]): 3.1 mg/kg
ED100 (Rattus norvegicus [13]): 80 mg/kg
ED100 (Rattus norvegicus [14]): >100 mg/kg

O=C(Nc1nccs1)c1cnc2c(C(F)(F)F)cccc2c1O
ED40 (Rattus norvegicus [15]): > 100 mg/kg
ED100 (Rattus norvegicus [16]): inactive
ED50 (Mus musculus [17]): 5 mg/kg
ED50 (Mus musculus [5]; [23]): 5 mg/kg
pIC50 [7]: 4.46
ED100 (Rattus norvegicus [18]): >500 mg/kg
IC50 (Cyclooxygenase): 2.8 µM

O=C(Nc1nccs1)c1c(C(F)(F)F)nc2c(C(F)(F)F)cccc2c1O
ED40 (Rattus norvegicus [19]): 3.5 mg/kg
ED50 (Rattus norvegicus [2]): 3.8 mg/kg
ED100 (Rattus norvegicus [20]): 15 mg/kg
ED50 (Mus musculus [5]): 0.5 mg/kg
ED50 (Mus musculus [5]; [23]): 0.5 mg/kg
pIC50 [7]: 5.52
IC50 (Cyclooxygenase): 0.4 µM

C=Cc1nc2c(C(F)(F)F)cccc2c(O)c1C(=O)Nc1nccs1
ED50 (Rattus norvegicus [21]): inactive
ED50 (Mus musculus [22]): inactive
